These results are taken from ChEMBL document CHEMBL4219251, “Synthesis and biological evaluation of 2,4-disubstituted phthalazinones as Aurora kinase inhibitors” (Bioorg Med Chem, 2018).

Each structure is given as a SMILES string. Bounds are passed on as bounds.

Usually IC50 stands for the concentration that gives 50% inhibition. The low end stands for greater potency, the high end for weaker potency.

Sequence of Aurora kinase B (Q96GD4 whole entry): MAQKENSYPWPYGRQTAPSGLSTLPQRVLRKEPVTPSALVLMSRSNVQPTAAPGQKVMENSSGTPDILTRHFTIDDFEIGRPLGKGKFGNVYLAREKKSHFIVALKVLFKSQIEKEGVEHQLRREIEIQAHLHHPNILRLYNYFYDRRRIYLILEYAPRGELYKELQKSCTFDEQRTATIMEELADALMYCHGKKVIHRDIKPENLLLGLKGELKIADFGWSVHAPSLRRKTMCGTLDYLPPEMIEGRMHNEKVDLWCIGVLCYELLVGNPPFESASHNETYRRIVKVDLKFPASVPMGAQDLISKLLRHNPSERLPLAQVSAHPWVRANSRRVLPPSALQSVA

The first assay addresses Aurora kinase B (Homo sapiens, UniProt Q96GD4). The assay is described as follows: Inhibition of Aurora B (unknown origin) using kemptide as substrate after 30 mins by kinase-Glo luminescence method.
Settings: not given
The gist of the method: (§1)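 Luminescent kinase assay. Reaction buffer: 40 mM Tris pH 7.4, 10 mM MgCl2, 1 mM DTT, 0.1 mg/ml BSA, 10 μM ATP, 0.2 μg/ml kinase, 100 μM Kemptide. Compounds tested at 0.1, 1, 10, 100 and 1000 nM (diluted in PBS). Reactions ran 30 min at 37 °C, signal read by Kinase-Glo luminescence, IC50 fitted from the curves.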
For `Cn1cc(-c2nn(Cc3ccc(C(=O)NC4CCCC4)cc3)c(=O)c3ccccc23)cn1`, the IC50 is 0.265 µM.

`Cn1cc(-c2nn(Cc3ccc(C(=O)NC4CC(C)(C)N([O])C(C)(C)C4)cc3)c(=O)c3ccccc23)cn1`: inhibition was half-maximal at 0.134 µM (IC50).

`Cn1cc(Nc2nn(Cc3ccc(C(=O)NC4CCCCC4)cc3)c(=O)c3ccccc23)cn1` returned an IC50 of 0.132 µM.

On to `CN1CCC(NC(=O)c2ccc(Cn3nc(-c4cnn(C)c4)c4ccccc4c3=O)cc2)CC1`, for which the IC50 worked out at 0.105 µM.

The test system of the next assay is HepG2. The assay is described as follows: Antiproliferative activity against human HepG2 cells after 72 hrs by MTT assay. The format is functional, cell-based. Particulars: Homo sapiens, HepG2, 72 h. In outline: (§2)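 Cells kept in RPMI-1640 with 10% FBS at 37 °C, 5% CO2. Seeded at 5×10^3 cells/well and grown 24 h, then exposed 72 h at 37 °C to five concentrations (0.01, 0.1, 1, 10, 100 μM) in medium. MTT added for 4 h, formazan dissolved in DMSO, absorbance read at 490 nm. IC50 taken from a log plot of percent of control vs concentration; means ± SD of triplicate experiments.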
Background: Tetrazolium dyes change colour on reduction, which living cells bring about.
The compound `O=C(Nc1ccccc1Cl)c1ccc(Nc2nn(Cc3ccc(C(=O)NC4CCCCC4)cc3)c(=O)c3ccccc23)cc1` had a half-maximal inhibitory concentration (IC50) of 82.4 µM.

`Cn1cc(-c2nn(Cc3ccc(C(=O)NC4CCCC4)cc3)c(=O)c3ccccc23)cn1` returned an IC50 of 84.3 µM.

Turning to `Cc1noc(C)c1-c1nn(Cc2ccc(C(=O)N3CCOCC3)cc2)c(=O)c2ccccc12`, the IC50 was above 100 µM.

In the case of `Cc1noc(C)c1-c1nn(Cc2ccc(C(=O)NC3CCCCC3)cc2)c(=O)c2ccccc12`, the IC50 was above 100 µM.

Take `Cn1cc(-c2nn(Cc3ccc(C(=O)N4CCCCC4)cc3)c(=O)c3ccccc23)cn1`: the half-maximal inhibitory concentration (IC50) amounted to 73.1 µM.

`Cn1cc(-c2nn(Cc3ccc(C(=O)NC4CC(C)(C)N([O])C(C)(C)C4)cc3)c(=O)c3ccccc23)cn1` displayed an IC50 of 27.4 µM.

`Cn1cc(Nc2nn(Cc3ccc(C(=O)NC4CCCCC4)cc3)c(=O)c3ccccc23)cn1` showed an IC50 of 8.3 µM.

The compound `CN1CCC(NC(=O)c2ccc(Cn3nc(-c4cnn(C)c4)c4ccccc4c3=O)cc2)CC1` displayed an IC50 of 47.3 µM.

A further assay concerns the target T1, Aurora kinase A (Homo sapiens, UniProt O14965).
T1 sequence (O14965 whole entry): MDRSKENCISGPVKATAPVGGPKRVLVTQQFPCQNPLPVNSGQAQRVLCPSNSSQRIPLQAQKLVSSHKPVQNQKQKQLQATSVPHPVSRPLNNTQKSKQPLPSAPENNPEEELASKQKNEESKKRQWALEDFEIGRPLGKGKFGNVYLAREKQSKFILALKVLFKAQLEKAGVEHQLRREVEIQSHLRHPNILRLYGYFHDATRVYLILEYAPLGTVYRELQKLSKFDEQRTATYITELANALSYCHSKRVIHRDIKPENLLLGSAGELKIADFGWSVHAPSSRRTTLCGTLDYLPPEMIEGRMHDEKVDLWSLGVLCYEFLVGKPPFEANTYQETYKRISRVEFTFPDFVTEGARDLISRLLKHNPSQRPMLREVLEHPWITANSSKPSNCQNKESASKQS
The assay can be described thus: Inhibition of Aurora A (unknown origin) using kemptide as substrate after 30 mins by kinase-Glo luminescence method.
Settings: not given
In outline: as §1
Background: Kinase-Glo reads ATP consumption through a luciferase reaction.
Take `Cn1cc(-c2nn(Cc3ccc(C(=O)NC4CCCC4)cc3)c(=O)c3ccccc23)cn1`: it took 0.583 µM to reach half-maximal inhibition (IC50).

`Cn1cc(-c2nn(Cc3ccc(C(=O)NC4CC(C)(C)N([O])C(C)(C)C4)cc3)c(=O)c3ccccc23)cn1` displayed an IC50 of 0.168 µM.

For the compound `Cn1cc(Nc2nn(Cc3ccc(C(=O)NC4CCCCC4)cc3)c(=O)c3ccccc23)cn1`, the half-maximal inhibitory concentration (IC50) was found to be 0.145 µM.

Take `CN1CCC(NC(=O)c2ccc(Cn3nc(-c4cnn(C)c4)c4ccccc4c3=O)cc2)CC1`: it took 0.183 µM to reach half-maximal inhibition (IC50).

The next assay concerns HeLa. The assay is described as follows: Antiproliferative activity against human HeLa cells after 72 hrs by MTT assay. Type of assay: functional, cell-based. The settings on record: Homo sapiens, HeLa, 72 h. The gist of the method: as §2
In turn, `O=C(Nc1ccccc1Cl)c1ccc(Nc2nn(Cc3ccc(C(=O)NC4CCCCC4)cc3)c(=O)c3ccccc23)cc1` yielded an IC50 of 87.3 µM.

Regarding `Cn1cc(-c2nn(Cc3ccc(C(=O)NC4CCCC4)cc3)c(=O)c3ccccc23)cn1`, the IC50 worked out at 16.7 µM.

The compound `Cc1noc(C)c1-c1nn(Cc2ccc(C(=O)N3CCOCC3)cc2)c(=O)c2ccccc12` displayed a half-inhibitory concentration (IC50) above 100 µM.

With `Cc1noc(C)c1-c1nn(Cc2ccc(C(=O)NC3CCCCC3)cc2)c(=O)c2ccccc12`, the IC50 was above 100 µM.

In turn, `Cn1cc(-c2nn(Cc3ccc(C(=O)N4CCCCC4)cc3)c(=O)c3ccccc23)cn1` registered a 50% inhibitory concentration (IC50) of 65.5 µM.

In turn, `Cn1cc(-c2nn(Cc3ccc(C(=O)NC4CC(C)(C)N([O])C(C)(C)C4)cc3)c(=O)c3ccccc23)cn1` gave an IC50 of 27.7 µM.

Compound `Cn1cc(Nc2nn(Cc3ccc(C(=O)NC4CCCCC4)cc3)c(=O)c3ccccc23)cn1` returned an IC50 of 3.2 µM.

Compound `CN1CCC(NC(=O)c2ccc(Cn3nc(-c4cnn(C)c4)c4ccccc4c3=O)cc2)CC1` displayed a half-maximal inhibitory concentration (IC50) of 28.5 µM.

The next assay has as its system A549. The assay can be described thus: Antiproliferative activity against human A549 cells after 72 hrs by MTT assay. The settings on record: Homo sapiens, A549, 72 h. Type of assay: functional, cell-based. The gist of the method:
as §2
The compound `O=C(Nc1ccccc1Cl)c1ccc(Nc2nn(Cc3ccc(C(=O)NC4CCCCC4)cc3)c(=O)c3ccccc23)cc1` registered a half-maximal inhibitory concentration (IC50) above 100 µM.

`Cn1cc(-c2nn(Cc3ccc(C(=O)NC4CCCC4)cc3)c(=O)c3ccccc23)cn1` had an IC50 of 32.3 µM.

Regarding `Cc1noc(C)c1-c1nn(Cc2ccc(C(=O)N3CCOCC3)cc2)c(=O)c2ccccc12`, the IC50 is above 100 µM.

Compound `Cc1noc(C)c1-c1nn(Cc2ccc(C(=O)NC3CCCCC3)cc2)c(=O)c2ccccc12` had a half-maximal inhibitory concentration (IC50) above 100 µM.

Take `Cn1cc(-c2nn(Cc3ccc(C(=O)N4CCCCC4)cc3)c(=O)c3ccccc23)cn1`: the 50% inhibitory concentration (IC50) worked out at 67.4 µM.

For the compound `Cn1cc(-c2nn(Cc3ccc(C(=O)NC4CC(C)(C)N([O])C(C)(C)C4)cc3)c(=O)c3ccccc23)cn1`, the concentration for half-maximal inhibition (IC50) turned out to be 37.3 µM.

In the case of `Cn1cc(Nc2nn(Cc3ccc(C(=O)NC4CCCCC4)cc3)c(=O)c3ccccc23)cn1`, the concentration for half-maximal inhibition (IC50) is 6.8 µM.

`CN1CCC(NC(=O)c2ccc(Cn3nc(-c4cnn(C)c4)c4ccccc4c3=O)cc2)CC1` registered a 50% inhibitory concentration (IC50) of 54.3 µM.

The test system of another assay is HCT-116. The assay is described as follows: Antiproliferative activity against human HCT116 cells after 72 hrs by MTT assay. Type of assay: functional, cell-based. Particulars: Homo sapiens, HCT-116, 72 h. In outline:
as §2
Take `O=C(Nc1ccccc1Cl)c1ccc(Nc2nn(Cc3ccc(C(=O)NC4CCCCC4)cc3)c(=O)c3ccccc23)cc1`: the half-inhibitory concentration (IC50) was above 100 µM.

As for `Cn1cc(-c2nn(Cc3ccc(C(=O)NC4CCCC4)cc3)c(=O)c3ccccc23)cn1`, inhibition was half-maximal at 14.3 µM (IC50).

Compound `Cc1noc(C)c1-c1nn(Cc2ccc(C(=O)N3CCOCC3)cc2)c(=O)c2ccccc12` gave a 50% inhibitory concentration (IC50) above 100 µM.

Compound `Cc1noc(C)c1-c1nn(Cc2ccc(C(=O)NC3CCCCC3)cc2)c(=O)c2ccccc12` showed a half-maximal inhibitory concentration (IC50) above 100 µM.

`Cn1cc(-c2nn(Cc3ccc(C(=O)N4CCCCC4)cc3)c(=O)c3ccccc23)cn1` displayed a half-maximal inhibitory concentration (IC50) of 73.9 µM.

With `Cn1cc(-c2nn(Cc3ccc(C(=O)NC4CC(C)(C)N([O])C(C)(C)C4)cc3)c(=O)c3ccccc23)cn1`, inhibition was half-maximal at 50.5 µM (IC50).

Consider `Cn1cc(Nc2nn(Cc3ccc(C(=O)NC4CCCCC4)cc3)c(=O)c3ccccc23)cn1`, for which the IC50 was found to be 5.4 µM.

In turn, `CN1CCC(NC(=O)c2ccc(Cn3nc(-c4cnn(C)c4)c4ccccc4c3=O)cc2)CC1` yielded an IC50 of 69.5 µM.

A further assay relates to LoVo. The assay is described as follows: Antiproliferative activity against human LoVo cells after 72 hrs by MTT assay. Type of assay: functional, cell-based. Particulars: Homo sapiens, LoVo, 72 h. The gist of the method:
as §2
Take `O=C(Nc1ccccc1Cl)c1ccc(Nc2nn(Cc3ccc(C(=O)NC4CCCCC4)cc3)c(=O)c3ccccc23)cc1`: it took 79.5 µM to reach half-maximal inhibition (IC50).

`Cn1cc(-c2nn(Cc3ccc(C(=O)NC4CCCC4)cc3)c(=O)c3ccccc23)cn1` gave a half-inhibitory concentration (IC50) of 23.7 µM.

The compound `Cc1noc(C)c1-c1nn(Cc2ccc(C(=O)N3CCOCC3)cc2)c(=O)c2ccccc12` gave an IC50 of 84.4 µM.

Take `Cc1noc(C)c1-c1nn(Cc2ccc(C(=O)NC3CCCCC3)cc2)c(=O)c2ccccc12`: the half-inhibitory concentration (IC50) came out at 82.2 µM.

In turn, `Cn1cc(-c2nn(Cc3ccc(C(=O)N4CCCCC4)cc3)c(=O)c3ccccc23)cn1` showed an IC50 of 77.1 µM.

Turning to `Cn1cc(-c2nn(Cc3ccc(C(=O)NC4CC(C)(C)N([O])C(C)(C)C4)cc3)c(=O)c3ccccc23)cn1`, half-maximal inhibition (IC50) was put at 50.1 µM.

`Cn1cc(Nc2nn(Cc3ccc(C(=O)NC4CCCCC4)cc3)c(=O)c3ccccc23)cn1` came in with a 50% inhibitory concentration (IC50) of 5.3 µM.

`CN1CCC(NC(=O)c2ccc(Cn3nc(-c4cnn(C)c4)c4ccccc4c3=O)cc2)CC1` displayed an IC50 of 83.3 µM.
